Laboratory results: the EternaBench riboswitch data

Legend:
MS2 coat protein [1] = assay: apparent Kd, MS2 coat protein; higher = weaker binding; RNA-MaP array; theophylline 2 mM where present
How it was run: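 The titrant was SNAP-549-labelled MS2 coat protein, run from 0.7 or 1.5 nM in doubling steps to 3 µM. It was applied to designs transcribed by stalled E. coli RNA polymerase on Illumina sequencing-chip clusters, without ligand first and then with constant ligand, in 100 mM Tris-HCl pH 7.5, 80 mM KCl, 4 mM MgCl2, BSA, DTT, yeast tRNA and Tween-20. The apparent Kd is the median of filtered per-cluster binding-curve fits, with green signal normalised to red-channel RNA signal and control-cluster median Fmax.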

MS2 coat protein [2] = assay: apparent Kd, MS2 coat protein; higher = weaker binding; RNA-MaP array
How it was run: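 Sequenced DNA templates on an Illumina sequencing chip were transcribed into the designed RNAs. These were incubated at room temperature in Tris-HCl pH 7.5 buffer containing KCl, MgCl2, BSA, DTT, tRNA and Tween20 with fluorescently labeled MS2 coat protein at 1.5 nM to 3 μM, with or without input ligand. Apparent Kd is the median of binding-curve fits per cluster, and designs with fewer than 10 clusters measured were excluded.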

[3] = designed as: ON switch for theophylline, no ligand
[4] = ligand present: theophylline, designed as: ON switch for theophylline
[5] = designed as: OFF switch for flavin mononucleotide, no ligand
[6] = ligand present: flavin mononucleotide, designed as: OFF switch for flavin mononucleotide
[7] = designed as: ON switch for flavin mononucleotide, no ligand
[8] = ligand present: flavin mononucleotide, designed as: ON switch for flavin mononucleotide
[9] = designed as: OFF switch for tryptophan, no ligand

| Sequence | apparent Kd (MS2 coat protein [2]; [5]) | apparent Kd (MS2 coat protein [2]; [6]) | also measured |
| --- | --- | --- | --- |
| GGUGGCGUGACGGAUACCAGCCACCGCCGCAAGGCCACAUGAGGAUCACCCAUGUUGGGUGGCCCUUGGCAGCUGUCGUGCGGCG | – | – | apparent Kd (MS2 coat protein [1]; [3]): 157 nM; apparent Kd (MS2 coat protein [1]; [4]): 281 nM |
| AAUAACAUGAGGAUCACCCAUGUAAAAGAUACCAGAUGCAUGAUGAUCCCUUGGCAGCUUAAAACGCGAUUGGAAACAAUCGCGA | – | – | apparent Kd (MS2 coat protein [1]; [3]): 31.2 nM; apparent Kd (MS2 coat protein [1]; [4]): 126 nM |
| CGGUACAUGAGGAUCACCCAUGUGUCGGAUACCAGAGAGCCGUCUCUCCCUUGGCAGCUGGUUUUACAUGAGGAUCACCCAUGUG | – | – | apparent Kd (MS2 coat protein [1]; designed as: OFF switch for theophylline, no ligand): 13.6 nM; apparent Kd (MS2 coat protein [1]; ligand present: theophylline, designed as: OFF switch for theophylline): 20.1 nM |
| UCGAGUACGGUGAGGAUAUCAUGAGGAUUACUACAAGAGAAGGCACAUGAGGAUCACCCAUGUGGCGACCAUUC | 6.28 nM | 6.32 nM | – |
| CACCCAACUAUACAUGAGGAUCACCCAUGUUGAAAGUGCAACAGAAGGCCCUACUAAUAUAGGAGGGAGGAUAUGUGAACCGAA | – | – | apparent Kd (MS2 coat protein [2]; [7]): 62.5 nM; apparent Kd (MS2 coat protein [2]; [8]): 11.4 nM |
| CUAAUGGAAGGAUAUACAUGAGGAUCACCCAUGUUUAAGUGAUUAGCGAAUUGUCAACGUAGAAGGUCCAAUUA | 42.6 nM | 84.3 nM | – |
| UAGGACAUCCAGAAGGUAACCCAAUGAUAUAACACAUGAGGAUCACCCAUGUUGAAUCAGAGACUUAAGGAUAUGGUUGAUCUU | – | – | apparent Kd (MS2 coat protein [2]; [7]): 23.1 nM; apparent Kd (MS2 coat protein [2]; [8]): 13.5 nM |
| AACCGGCAAGGAUAUACAUGAGGAUCACCCAUGUACGACGCGCUGGCUACGUUUUUAUGUAGAAGGUGCCGACC | 6.19 nM | 6.26 nM | – |
| AUAUGAGGAGUGAGGAUAUGAAUCUAACAGAAUAAUCAGAAGGCACAUGAGGAUCACCCAUGUAAAUAUAUGGU | 10.6 nM | 11.5 nM | – |
| UACCGCUACAUAGGAUAUGGAGGAUGUAUGAAACACAUGAGGAUCACCCAUGUCAUCUGCACACGCCAGAAGGAUGGAAGAAAA | – | – | apparent Kd (MS2 coat protein [2]; [7]): 13.4 nM; apparent Kd (MS2 coat protein [2]; [8]): 7.13 nM |
| GGUAUGUCAGGAUAUUAAUGGUCAGUAACGGAACAGAGGAGUAAGAAGGGACAUGAGGAUCACCCAUGUAUUCG | 17.1 nM | 16.4 nM | – |
| CUUAUCAUAGGAUAUACAUGAGGAUCACCCAUGUAGUAGCAUAUAUAUAGUUUCCCAAGUAGAAGGAUGUACAC | 9.43 nM | 7.9 nM | – |
| GCCCGGACACAAGGAUAUCAGACCAAUACAUGAGGAUCACCCAUGUCGGGCCUCUAAGUACGACCUGAGAAGGUGUCUCCCAGU | 421 nM | 345 nM | – |
| CCAGUUACCAGAGGAUAUGAUUCCAGAGUUAAGGGUAUUCACAUGAGGAUCACCCAUGUGCUCCUUCAGAAGGCUGAUAACCCG | 39.8 nM | 49.4 nM | – |
| AUCGCGACAGGAUAUACAUGAGGAUCACCCAUGUUGAUGAGCGAGCAUCGGACUGAGAGUAGAAGGGUCGGCUC | 9.26 nM | 9.04 nM | – |
| AUUCGAACGGUCAGGAUAUGCGGAAAGACAUCGCAGCAGAAGGGACAUGAGGAUCACCCAUGUAAAGGGCACAA | 36.1 nM | 182 nM | – |
| CUUCAACAUGAGGAUCACCCAUGUAGUGAUACCAGUCACUCAUACGACCCUUGGCAGCACAUUUUCUGUCGGCAUGUAGACGAUC | – | – | apparent Kd (MS2 coat protein [2]; [3]): 121 nM; apparent Kd (MS2 coat protein [2]; [4]): 59.9 nM |
| CAGACCCGGAAGAAGGAGGAGACAUAAACACGCCUAGGAUAUACGCCUGAAUAAACGUAAACAUGAGGAUCACCCAUGUCAAAC | – | – | apparent Kd (MS2 coat protein [2]; [7]): 9.5 nM; apparent Kd (MS2 coat protein [2]; [8]): 8.4 nM |
| GCGAACGGACCGUUGCCUUCCUGUGUGCGGCGAGGACCGGUACGGCCGCCACUCGACUGCGUACAUGAGGAUCACCCAUGUUAGA | – | – | apparent Kd (MS2 coat protein [2]; [9]): 26.5 nM; apparent Kd (MS2 coat protein [2]; ligand present: tryptophan, designed as: OFF switch for tryptophan): 66.3 nM |
| AUAAAUUUUACACGUUGCUACAUGAGGAUCACCCAUGUGUGGAGAAGGGAUCUGCCUACAAGGAAUCAGGAUAUCCAACUGUUC | – | – | apparent Kd (MS2 coat protein [2]; [7]): 32.9 nM; apparent Kd (MS2 coat protein [2]; [8]): 51.6 nM |
| GGGCGCCGAGGAUAUCACAGGAGUAACAUGAGGAUCACCCAUGUAUCAGUGGGCGUAAUAUGAGAAGGCGGUGGUU | 85.5 nM | 43.5 nM | – |
| AUGUCGCAAUGGAAAAGACAUGAGGAUCACCCAUGUCAGCGUAGAAGGACCUUGUCGACUAAUGGGUAGGAUAUACGAGAAUCC | – | – | apparent Kd (MS2 coat protein [2]; [7]): 6.79 nM; apparent Kd (MS2 coat protein [2]; [8]): 7.2 nM |
| GUCAUGUCAGGAUAUCGUUCGGAGUGCGAUUCCCUCUGCCGCGAGAAGGGACAUGAGGAUCACCCAUGUUCGAA | 16.8 nM | 43.7 nM | – |
| CCUGACAUGAGGAUCACCCAUGUGUGAGCACGAGGACCGGUACGGCCGCCACUCGCGUUGCCGGCCGGACUAUCUGGCGAAGUCA | – | – | apparent Kd (MS2 coat protein [2]; designed as: ON switch for tryptophan, no ligand): 32.9 nM; apparent Kd (MS2 coat protein [2]; ligand present: tryptophan, designed as: ON switch for tryptophan): 35.1 nM |
| UAUAAACAGCCUGGUUACUCGUCGCGCUUGCGAGGACCGGUACGGCCGCCACUCGACCCAUCACAUGAGGAUCACCCAUGUCCCA | – | – | apparent Kd (MS2 coat protein [2]; [9]): 31.7 nM |
| CUGAACUAAGGAUAUACGGCCCUCAAUUAUAAUUCUGUGAAACAUGAGGAUCACCCAUGUAGAAGGUAGUCGAC | 14.1 nM | 18.1 nM | – |
